Laboratory results as given in the RNAGym collection of RNA variant scans (doi:10.1038/nmeth.2970).

B1: NELF-E aptamer (parent)
chain: CCCAACGACUGCCGAGCGAGAUUACGCUUGAGCGCCCCACUGAGGAUGCCCACGGGCGAUUGGGGCACGG

Variants of: B1
Assay: HiTS-RAP
Conditions: with NELF-E (Drosophila)
In short: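 Kd came from weighted Hill fits to the first binding curve, with intensities normalised to sequencing intensity and averaged per sequence, keeping only fits whose variance was below 1,000,000. That curve was imaged on an Illumina GAIIx flowcell, where sequenced aptamer DNA templates with a T7 promoter and ter site had been transcribed in situ by T7 RNA polymerase and halted by GST-Tus (30 minutes, 37°C). Before each image, clusters equilibrated for 30 minutes at room temperature with NELF-E-mOrange at 0.064 to 1000 nM in HEPES binding buffer.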

| Variant | Kd [nM] |
| --- | --- |
| CCCAACGACUUCCGGGCGAGAUUACGCUUGAGCGCCCCACUGAGGAUGCCCACGGGCGAUUGGGGCACGG | 6.22 |
| CCCAACGACUUCCGUGCGAGAUUACGCUUGAGCGCCCCACUGAGGAUGCCCACGGGCGAUUGGGGCACGG | 7.47 |
| CCCAACGACUUCCGAGCGAGAUUACGUUUGAGCGCCCCACUGAGGAUGCCCACGGGCGAUUGGGGCACGG | 4.86 |
| CCCAACGACUUCCGAGCGAGAUUACGCUUGAGCGCCCCACUGAGGAUGCCCUCGGGCGAUUGGGGCACGG | 16.5 |
| CCCAACGACUUCCGAGCGAGAUUACGCUUGAGCGCCCCACUGAGGAUGCCCGCGGGCGAUUGGGGCACGG | 3.84 |
| CCCAACGACUUCCGAGCGAGAUUACGCUUGAGCGCCCCACUGAGGAUGCCCACGGGCGUUUGGGGCACGG | 48.9 |
| CCCAACGACUUCCGAGCGAGAUUACGCUUGAGCGCCCCACUGAGGAUGCCCACGGGCGGUUGGGGCACGG | 17.7 |
| CCCAACGACUUCCGAGCGAGAUUACGCUUAAGCGCCCCACUGAGGAUGCCCACGGGCGAUUGGGGCACGG | 5.79 |
| CCCAACGACUUCCGAGCGAGAUUACGCUUGAGCGCCCCACUGAGGAUGCCCACGGGCGAUCGGGGCACGG | 64.3 |
| CCCAACGACUUCCGAGCGAGAUUACGCUUGAGCGCCCCACUGAGGAUGCCCACGGGCGAUAGGGGCACGG | 41.1 |
| CCCAACGACUUCCGAGCGAGAUUACGCUUGAGCGCCCCACUGAGGAUGCCCACGGGCGAUUGUGGCACGG | 8.25 |
| CCCAACGACUUCCGAGCGAGAUUACGCUUGAGCGCCCCACUGAGGAUGCCCACGGGCGAUUGAGGCACGG | 19.4 |
| CCCAACGACUUCCGAGCGAGAUUACACUUGAGCGCCCCACUGAGGAUGCCCACGGGCGAUUGGGGCACGG | 5.08 |
| CCCAACGACUUCCGAGCGAGAUUACUCUUGAGCGCCCCACUGAGGAUGCCCACGGGCGAUUGGGGCACGG | 6.79 |
| CCCAACGACUUCCGAGCGAGAUUACGCUUGAGCGCCCCACUGAGGAUGCCCAUGGGCGAUUGGGGCACGG | 3.96 |
| CCCAACGACUUCCGAGCGAAAUUACGCUUGAGCGCCCCACUGAGGAUGCCCACGGGCGAUUGGGGCACGG | 5.7 |
| CCCAACGACUUCCGAGCGAUAUUACGCUUGAGCGCCCCACUGAGGAUGCCCACGGGCGAUUGGGGCACGG | 7.02 |
| CCCAACGACUUCCGAGCGAGAUUACGCUUGAGCGCCCCACUGAGGAUGCCCACGGGCGAUUAGGGCACGG | 19.7 |
| CCCAACGACUUCCGAGCGAGAUUACGCUUGAGCGCCCCACUAAGGAUGCCCACGGGCGAUUGGGGCACGG | 55.9 |
| CCCAACGACUUCCGAGCGUGAUUACGCUUGAGCGCCCCACUGAGGAUGCCCACGGGCGAUUGGGGCACGG | 7.3 |
| CCCAACGACUUCCGAGCGGGAUUACGCUUGAGCGCCCCACUGAGGAUGCCCACGGGCGAUUGGGGCACGG | 6.05 |
| CCCAACGACUUUCGAGCGAGAUUACGCUUGAGCGCCCCACUGAGGAUGCCCACGGGCGAUUGGGGCACGG | 4.76 |
| CCCAACGACUUGCGAGCGAGAUUACGCUUGAGCGCCCCACUGAGGAUGCCCACGGGCGAUUGGGGCACGG | 5.8 |
| CCCAACGACUCCCGAGCGAGAUUACGCUUGAGCGCCCCACUGAGGAUGCCCACGGGCGAUUGGGGCACGG | 6.3 |
| CCCAACGACUUCCGAGCGAGAUUACGCUUGAGCGCCCCACUGAGGAUGCCCACGGGCGAUUGGGGCACGG | 5.7 |
| CCCAACGACUUCCGAGCGAGAUUACGCUUGAGCGCCCCACUGAGGAUGCCCACGGGUGAUUGGGGCACGG | 6.12 |

| Variant | Kd [nM] |
| --- | --- |
| CCCAACGACUUCCGAGCGAGAUUACGCUUGAGCGCCCCACUGAGGAUGCCCACGGGCGAUUGGGUCACGG | 7.6 |
| CCCAACGACUUCCGAGCGAGAUUACGCUUGAGCGCCCCACUGAGGAUGCCCACGGGCGAUUGGGACACGG | 5.5 |
| CCCAACGACUUCCGAGCGAGGUUACGCUUGAGCGCCCCACUGAGGAUGCCCACGGGCGAUUGGGGCACGG | 7.69 |
| CCCAACGACUUCCGAGCGAGUUUACGCUUGAGCGCCCCACUGAGGAUGCCCACGGGCGAUUGGGGCACGG | 5.9 |
| CCCAACGACUGACGAGCGAGAUUACGCUUGAGCGCCCCACUGAGGAUGCCCACGGGCGAUUGGGGCACGG | 4.42 |
| CCCAACGACUUCCGAGCGAGAUUACGCUUGAGCGCCCCACUGAGGAUGCCCACGAGCGAUUGGGGCACGG | 8.79 |
| CCCAACGACUUCCGAGCGAGAUUACGCUUGAGCGCCCCACUGAGGAUGCCCACGUGCGAUUGGGGCACGG | 7.1 |
| CCCAACGACUUCCGAGCGAGAUUACGCUUGAGCGCCCCACUGAGGAUGCCCACGGACGAUUGGGGCACGG | 10.8 |
| CCCAACGACUUCCGAGCGAGAUUACGCUUGAGCACCCCACUGAGGAUGCCCACGGGCGAUUGGGGCACGG | 6.7 |
| CCCAACGACUUCCGAGCGAGAUUACGCUUGAGCGCCCCACUGAGGAUGCCCACAGGCGAUUGGGGCACGG | 14.1 |
| CCCAACGACUGACGAGCGAGAUUGCGCUUGAGCGCCCCACUGAGGAUGCCCACGGGCGAUUGGGGCACGG | 5.99 |
| CCCAACGACUUCCGAGUGAGAUUACGCUUGAGCGCCCCACUGAGGAUGCCCACGGGCGAUUGGGGCACGG | 5.76 |
| CCCAACGACUUCCGAGGGAGAUUACGCUUGAGCGCCCCACUGAGGAUGCCCACGGGCGAUUGGGGCACGG | 5.84 |
| CCCAACGACUUCGGAGCGAGAUUACGCUUGAGCGCCCCACUGAGGAUGCCCACGGGCGAUUGGGGCACGG | 5.71 |
| CCCAACGACUUCUGAGCGAGAUUACGCUUGAGCGCCCCACUGAGGAUGCCCACGGGCGAUUGGGGCACGG | 6.19 |
| CCCAACGACUUCAGAGCGAGAUUACGCUUGAGCGCCCCACUGAGGAUGCCCACGGGCGAUUGGGGCACGG | 6.58 |
| CCCAACGACUUCCGAGCGAGAUUACGCUUGAGCGCCCCACUGGGGAUGCCCACGGGCGAUUGGGGCACGG | 45.8 |
| CCCAACGACUUCCGAGCGAGAGUACGCUUGAGCGCCCCACUGAGGAUGCCCACGGGCGAUUGGGGCACGG | 6.4 |
| CCCAACGACUUCCGAACGAGAUUACGCUUGAGCGCCCCACUGAGGAUGCCCACGGGCGAUUGGGGCACGG | 6.06 |
| CCCAACGACUUCCGAUCGAGAUUACGCUUGAGCGCCCCACUGAGGAUGCCCACGGGCGAUUGGGGCACGG | 6.7 |
| CCCAACGACUUCCGAGCGAGAUUACGCUUGAACGCCCCACUGAGGAUGCCCACGGGCGAUUGGGGCACGG | 6.15 |
| CCCAACGACUCGCGAGCGAGAUUACGCUUGAGCGCCCCACUGAGGAUGCCCACGGGCGAUUGGGGCACGG | 5.71 |
| CCCAACGACUUCCGAGCGAGAUGACGCUUGAGCGCCCCACUGAGGAUGCCCACGGGCGAUUGGGGCACGG | 6.33 |
| CCCAACGACUACCGAGCGAGAUUACGCUGGAGCGCCCCACUGAGGAUGCCCACGGGCGAUUGGGGCACGG | 6.58 |
| CCCAACGACUUCCUAGCGAGAUUACGCUUGAGCGCCCCACUGAGGAUGCCCACGGGCGAUUGGGGCACGG | 6.82 |
| CCCAACGACUUCCAAGCGAGAUUACGCUUGAGCGCCCCACUGAGGAUGCCCACGGGCGAUUGGGGCACGG | 6.87 |

| Variant | Kd [nM] |
| --- | --- |
| CCCAACGACUUCCGAGCGAGAUUACGCUCGAGCGCCCCACUGAGGAUGCCCACGGGCGAUUGGGGCACGG | 6.7 |
| CCCAACGACUUCCGAGCGAGAUUACGCUAGAGCGCCCCACUGAGGAUGCCCACGGGCGAUUGGGGCACGG | 5.62 |
| CCCAACGACUUCCGAGCGAGAUUACGCUGGAGCGCCCCACUGAGGAUGCCCACGGGCGAUUGGGGCACGG | 6 |
| CCCAACGACUUCCGAGCGAGAUUACGCUUGAGCGCCCCACUGAGGAUGCCCACGGGCGAUUGGAGCACGG | 9.29 |
| CCCAACGACUUCCGAGCGAGAUUACGCUUGAGCGCCUCACUGAGGAUGCCCACGGGCGAUUGGGGCACGG | 7.71 |
| CCCAACGACUUCCGAGCGAGAUUAGGCUUGAGCGCCCCACUGAGGAUGCCCACGGGCGAUUGGGGCACGG | 4.89 |
| CCCAACGACUUCCGAGCGAGAUUACGCUUGAGCGCCCCACUGAGGAUGCUCACGGGCGAUUGGGGCACGG | 17.7 |
| CCCAACGACUACCGAGCGAGAUUACGCUUGAGCGCCCCACGGAGGAUGCCCACGGGCGAUUGGGGCACGG | 6.14 |
| CCCAACGACUACCGAGCGAGAUUACGCUUGAGCGCCCCACCGAGGAUGCCCACGGGCGAUUGGGGCACGG | 83.6 |
| CCCAACGACUACCGAGCGAGAUUACGCUUGAGCGCCCCACAGAGGAUGCCCACGGGCGAUUGGGGCACGG | 77 |
| CCCAACGACUUCCGAGCGAGAUUACGCUUGAGCGCCCCACUGAGGAUGCCCACGGGCGAUUGGGGCGCGG | 6.41 |
| CCCAACGACUUCCGAGCGAGAUUACGCUUGAGCGCCCCACUGAGGAUGCCCACGGGCGAUUGGGGCUCGG | 9.06 |
| CCCAACGACUUCCGAGCGAGAUUACGCCUGAGCGCCCCACUGAGGAUGCCCACGGGCGAUUGGGGCACGG | 9.24 |
| CCCAACGACUUCCGAGCGAGAUUACGCUUGUGCGCCCCACUGAGGAUGCCCACGGGCGAUUGGGGCACGG | 6.12 |
| CCCAACGACUUCCGAGCGAGAUUACGCUUGGGCGCCCCACUGAGGAUGCCCACGGGCGAUUGGGGCACGG | 7.38 |
| CCCAACGACUGACGAGCGAGAGUACGCUUGAGCGCCCCACUGAGGAUGCCCACGGGCGAUUGGGGCACGG | 4.37 |
| CCCAACGACUUCCGAGCGAGAUUUCGCUUGAGCGCCCCACUGAGGAUGCCCACGGGCGAUUGGGGCACGG | 5.45 |
| CCCAACGACUUCCGAGCGAGAUUGCGCUUGAGCGCCCCACUGAGGAUGCCCACGGGCGAUUGGGGCACGG | 5.82 |
| CCCAACGACUUCCGAGCGAGAUUACGCUUGAGCGCCCCACUGAGGAUGCCUACGGGCGAUUGGGGCACGG | 6.67 |
| CCCAACGACUGACGAGCGAGAUGACGCUUGAGCGCCCCACUGAGGAUGCCCACGGGCGAUUGGGGCACGG | 5.88 |
| CCCAACGACUGAGGAGCGAGAUUACGCUUGAGCGCCCCACUGAGGAUGCCCACGGGCGAUUGGGGCACGG | 5.33 |
| CCCAACGACUUCCGAGCGAGAUUACGCUUGAGCGCCCCGCUGAGGAUGCCCACGGGCGAUUGGGGCACGG | 11.4 |
| CCCAACGACUUCCGAGCGAGAUUACGCUUGAGCGCCCCUCUGAGGAUGCCCACGGGCGAUUGGGGCACGG | 21.3 |
| CCCAACGACUUCCGAGCGAGAUUACGCUUGAGCGCCCCACGGAGGAUGCCCACGGGCGAUUGGGGCACGG | 6.22 |
| CCCAACGACUUCCGAGCGAGAUUACGCUUGAGCGCCCCACUGAGGAGGCCCACGGGCGAUUGGGGCACGG | 7.92 |
